MIC data for four molecules are collected here from ChEMBL document CHEMBL1649124, “Genetic variability among ampC genes from acinetobacter genomic species 3” (Antimicrob Agents Chemother, 2009).

SMILES strings stand for the structures. ≈ marks a conversion by molar mass, not a printed value.

Holding throughout (format): functional
Test [1] has as its system Escherichia coli. The test can be described thus: Antibacterial activity against Escherichia coli DH5alpha carrying ampC gene of Acinetobacter genomosp. 3 isolate 65 by Etest method. A digest of the protocol: (§1)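 E. coli DH5α expressing the AG3 isolate ampC gene, PCR-amplified (high-fidelity system, 28 cycles) and cloned into BamHI/HindIII sites of pBGS18 (kanamycin marker) under the CTX-M-14 β-lactamase promoter. Grown at 37°C in LB, with kanamycin 50 µg/ml when needed. β-Lactam MICs determined by Etest per the manufacturer's instructions.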

Test [2] relates to Escherichia coli. In words: Antibacterial activity against Escherichia coli DH5alpha carrying ampC gene of Acinetobacter genomosp. 3 isolate 103 by Etest method. In short, it runs like this: as §1
The test system of test [3] is Escherichia coli. The test can be described thus: Antibacterial activity against Escherichia coli DH5alpha carrying ampC gene of Acinetobacter genomosp. 3 isolate 56 by Etest method. A digest of the protocol:
as §1

Test [4] has as its system Acinetobacter pittii. The test can be described thus: Antibacterial activity against Acinetobacter genomosp. 3 isolate 195 by Etest method. In short, it runs like this:
(§2)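 MICs for AG3 clinical isolates were read by Etest following the manufacturer's instructions. Isolates were stored at –80°C in 10% Brucella glycerol broth before testing.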

Test [5] has as its system Acinetobacter pittii. The test can be described thus: Antibacterial activity against Acinetobacter genomosp. 3 isolate 20 by Etest method. In short, it runs like this:
as §2

For test [6], the system named is Acinetobacter pittii. The test can be described thus: Antibacterial activity against Acinetobacter genomosp. 3 isolate 56 by Etest method. A digest of the protocol:
as §2

The subject of test [7] is Acinetobacter pittii. In words: Antibacterial activity against Acinetobacter genomosp. 3 isolate 14 by Etest method. A digest of the protocol: as §2
The subject of test [8] is Escherichia coli. In words: Antibacterial activity against Escherichia coli DH5alpha carrying ampC gene of Acinetobacter genomosp. 3 isolate 20 by Etest method. A digest of the protocol: as §1
The test system of test [9] is Escherichia coli. The test can be described thus: Antibacterial activity against Escherichia coli DH5alpha carrying ampC gene of Acinetobacter genomosp. 3 isolate 109 by Etest method. A digest of the protocol:
as §1

The test system of test [10] is Escherichia coli. The test can be described thus: Antibacterial activity against Escherichia coli DH5alpha carrying ampC gene of Acinetobacter genomosp. 3 isolate 14 by Etest method. A digest of the protocol:
as §1

For test [11], the system named is Acinetobacter pittii. In words: Antibacterial activity against Acinetobacter genomosp. 3 isolate 69 by Etest method. A digest of the protocol: as §2
In test [12] the test system is Acinetobacter pittii. The test can be described thus: Antibacterial activity against Acinetobacter genomosp. 3 isolate 60 by Etest method. A digest of the protocol: as §2
Test [13] deals with Acinetobacter pittii. The test can be described thus: Antibacterial activity against Acinetobacter genomosp. 3 isolate 109 by Etest method. A digest of the protocol:
as §2

For test [14], the system named is Escherichia coli. The test can be described thus: Antibacterial activity against Escherichia coli DH5alpha by Etest method. In short, it runs like this: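 E. coli DH5α host strain, grown at 37°C in LB medium. MICs of β-lactams determined by Etest following the manufacturer's instructions.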
The subject of test [15] is Acinetobacter pittii. In words: Antibacterial activity against Acinetobacter genomosp. 3 isolate 90 by Etest method. In short, it runs like this:
as §2

Test [16] has as its system Acinetobacter pittii. In words: Antibacterial activity against Acinetobacter genomosp. 3 isolate 65 by Etest method. In short, it runs like this: as §2
The test system of test [17] is Acinetobacter pittii. The test can be described thus: Antibacterial activity against Acinetobacter genomosp. 3 isolate 67 by Etest method. A digest of the protocol: as §2
Test [18] relates to Escherichia coli. The test can be described thus: Antibacterial activity against Escherichia coli DH5alpha carrying ampC gene of Acinetobacter genomosp. 3 isolate 69 by Etest method. In short, it runs like this: as §1
In test [19] the test system is Acinetobacter pittii. The test can be described thus: Antibacterial activity against Acinetobacter genomosp. 3 isolate 128 by Etest method. In short, it runs like this:
as §2

For test [20], the system named is Acinetobacter pittii. The test can be described thus: Antibacterial activity against Acinetobacter genomosp. 3 isolate 103 by Etest method. A digest of the protocol: as §2
Test [21] deals with Acinetobacter pittii. In words: Antibacterial activity against Acinetobacter genomosp. 3 isolate 52 by Etest method. In short, it runs like this: as §2
The test system of test [22] is Acinetobacter pittii. The test can be described thus: Antibacterial activity against Acinetobacter genomosp. 3 isolate 243 by Etest method. A digest of the protocol:
as §2

Test [23] deals with Acinetobacter pittii. In words: Antibacterial activity against Acinetobacter genomosp. 3 isolate 21 by Etest method. A digest of the protocol: as §2
Test [24] has as its system Escherichia coli. In words: Antibacterial activity against Escherichia coli DH5alpha carrying ampC gene of Acinetobacter genomosp. 3 isolate 195 by Etest method. A digest of the protocol:
as §1

Turning to `C[C@@H](O)[C@H]1C(=O)N2C(C(=O)O)=C(SCCNC=N)C[C@H]12` [IMIPENEM ANHYDROUS], the MIC amounted to 0.19 µg/mL (≈ 0.635 µM) in test [1]; 0.125 µg/mL (≈ 0.418 µM) in [2]; 0.19 µg/mL (≈ 0.635 µM) in test [3]; 0.19 µg/mL in test [4]; 1 µg/mL in [5]; 0.19 µg/mL in [6]. Besides, the MIC in test [7] came to 0.25 µg/mL; in [8], 0.023 µg/mL (≈ 0.0768 µM); in [9], 0.12 µg/mL (≈ 0.401 µM); in test [10] it was 0.125 µg/mL (≈ 0.418 µM); in test [11], 0.25 µg/mL; in [12], 0.25 µg/mL. Besides, the MIC in [13] was determined as 0.19 µg/mL; in test [14] it was 0.125 µg/mL (≈ 0.418 µM); in [15], 0.38 µg/mL; in test [16], 0.19 µg/mL; in [17], 0.19 µg/mL; in test [18], 0.19 µg/mL (≈ 0.635 µM). The MIC in test [19] came to 0.12 µg/mL; in [20], 0.75 µg/mL; in [21], 0.25 µg/mL; in test [22] it was 0.19 µg/mL; in [23], 0.38 µg/mL.

For the molecule `CO/N=C(\C(=O)N[C@@H]1C(=O)N2C(C(=O)[O-])=C(C[N+]3(C)CCCC3)CS[C@H]12)c1csc(N)n1`, the MIC in [1] stood at 0.032 µg/mL (≈ 0.0666 µM); in [2], 0.032 µg/mL (≈ 0.0666 µM); in [3], 0.023 µg/mL (≈ 0.0479 µM); in test [4] it was 6 µg/mL; in test [5] it was 4 µg/mL; in test [6] it was 2 µg/mL. Also, the MIC in test [7] came out at 3 µg/mL; in test [8], 0.19 µg/mL (≈ 0.395 µM); in test [9] it was 0.023 µg/mL (≈ 0.0479 µM); in test [24], 0.032 µg/mL (≈ 0.0666 µM); in test [10], 0.023 µg/mL (≈ 0.0479 µM); in test [11] it was 3 µg/mL. In addition, the MIC is 4 µg/mL in test [12]; 2 µg/mL in [13]; 0.016 µg/mL (≈ 0.0333 µM) in test [14]; 16 µg/mL in test [15]; 3 µg/mL in test [16]; 4 µg/mL in test [17]. In addition, the MIC in test [18] was found to be 0.023 µg/mL (≈ 0.0479 µM); in test [19], 2 µg/mL; in test [20], 3 µg/mL; in [21], 2 µg/mL; in test [22], 3 µg/mL; in test [23], 12 µg/mL.

Regarding `Cc1onc(-c2ccccc2Cl)c1C(=O)N[C@@H]1C(=O)N2[C@@H]1SC(C)(C)[C@@H]2C(=O)O` [CLOXACILLIN], the MIC was 1020 µg/mL in test [4]; 1020 µg/mL in test [5]; 512 µg/mL in test [6]; 2050 µg/mL in [7]; > 2050 µg/mL in [11]; 1020 µg/mL in test [12]. Further, the MIC in test [13] came to 2050 µg/mL; in [15], 512 µg/mL; in test [16], 1020 µg/mL; in [17], 1880 µg/mL; in test [19] it was 2050 µg/mL; in [20], 1020 µg/mL. In addition, the MIC in test [21] stood at 1020 µg/mL; in test [22] it was 2050 µg/mL; in [23], 512 µg/mL.

`N#CC(C#N)=NNc1cccc(Cl)c1` [CARBONYL CYANIDE M-CHLOROPHENYLHYDRAZONE]: the minimal inhibitory concentration (MIC) in [4] is > 400 µM; in test [5], 400 µM; in test [6], > 400 µM; in test [7], 400 µM; in [11] it was > 400 µM; in [12], > 400 µM. For the same molecule, the MIC in test [13], in test [15], in test [16], in test [17], in test [19] and in test [20] was > 400 µM each time. The MIC in test [21] is > 400 µM; in test [22], 400 µM; in test [23] it was > 400 µM.

For orientation: MIC means the lowest concentration found to suppress growth. A lower MIC goes with greater potency.
